TRPC4 block = inhibitors of mouse TRPC4 channel, primary screen, Fluo4 calcium, HEK293 TRPC4beta/mu-opioid cells. 300,000 tested, 0.39% active. Short transient receptor potential channel 4 (Mus musculus), Q9QUQ5. AID 2247, 2010. DAMGO-evoked Fluo4 calcium flux; hits give low values. B-score at 10 µM;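 active means B-score over 3 SD under the library average, no early fluorescence shift, positive overall ratio signal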
Target sequence (Q9QUQ5 whole entry, looked up): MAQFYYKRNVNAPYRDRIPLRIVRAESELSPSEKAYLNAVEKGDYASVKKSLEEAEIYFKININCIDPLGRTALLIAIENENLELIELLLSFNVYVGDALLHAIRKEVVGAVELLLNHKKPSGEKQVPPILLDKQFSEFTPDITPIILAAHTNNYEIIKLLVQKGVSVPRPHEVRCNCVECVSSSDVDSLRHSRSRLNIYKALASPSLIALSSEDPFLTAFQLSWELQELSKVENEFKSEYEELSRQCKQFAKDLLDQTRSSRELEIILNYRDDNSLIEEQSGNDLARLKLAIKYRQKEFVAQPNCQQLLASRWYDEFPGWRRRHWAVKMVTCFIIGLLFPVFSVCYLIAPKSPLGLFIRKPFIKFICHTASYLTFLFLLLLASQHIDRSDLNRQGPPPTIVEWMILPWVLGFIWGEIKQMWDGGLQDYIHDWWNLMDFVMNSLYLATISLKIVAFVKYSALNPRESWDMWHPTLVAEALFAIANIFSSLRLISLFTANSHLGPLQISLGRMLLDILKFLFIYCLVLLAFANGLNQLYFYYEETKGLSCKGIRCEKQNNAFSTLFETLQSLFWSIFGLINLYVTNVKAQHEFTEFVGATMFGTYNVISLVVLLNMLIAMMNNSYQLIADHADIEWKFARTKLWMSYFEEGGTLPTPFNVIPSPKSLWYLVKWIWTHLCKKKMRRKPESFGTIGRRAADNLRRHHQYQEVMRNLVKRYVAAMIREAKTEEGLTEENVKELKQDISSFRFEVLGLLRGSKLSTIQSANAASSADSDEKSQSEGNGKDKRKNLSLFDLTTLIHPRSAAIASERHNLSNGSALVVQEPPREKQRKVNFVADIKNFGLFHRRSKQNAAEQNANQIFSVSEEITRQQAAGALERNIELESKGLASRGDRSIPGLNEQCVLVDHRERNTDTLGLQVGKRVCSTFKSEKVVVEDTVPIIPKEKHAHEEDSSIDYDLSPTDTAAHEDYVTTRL
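Assay system: TRPC4beta/mu-opioid receptor HEK293 cell line; compound dosing: single concentration per test compound; detection: Fluo4 Ca2+ flux fluorescence; evaluation: per-well B score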
TRPC4 agonist = activators of mouse TRPC4 channel, primary screen, Fluo4 calcium, HEK293 TRPC4beta/mu-opioid cells | 310,000 tested, 0.49% active | Short transient receptor potential channel 4 (Mus musculus), Q9QUQ5 | Fluo4 calcium fluorescence; hits give high values | AID 2237, 2010 | B-score at 10 µM;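 active means B-score above 5 SD of library B-scores, and initial fluorescence ratio not above library mean plus 5 SD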;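 further: positive B-score marks a calcium rise read as TRPC4 activation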
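Incubation: 45 min room-temperature Fluo4 loading, 110 s read / System: HEK293 cells stably co-expressing mouse TRPC4beta and mu-opioid receptor / Signal: Fluo4 fluorescence, kinetic / Control set: buffer (low) and maximal DAMGO (high) / Measure: integrated baseline-normalised fluorescence ratio, converted to per-well B score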
TRPC6 activator = mouse TRPC6 channel activators, primary screen, cell-based, HEK293, membrane potential dye; B-score at 10 µM; 310,000 tested, 0.13% active; Short transient receptor potential channel 6 (Mus musculus), Q61143; HEK293-TRPC6 membrane potential dye fluorescence; hits give high values; AID 2550, 2010;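 active means B-score of the integrated fluorescence ratio above library mean plus 3 SD, and starting fluorescence ratio within library mean plus 5 SD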;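 further: higher score means more depolarization so channel activation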
TRPC6 inh = mouse TRPC6 channel inhibitors, primary screen, cell-based, HEK293, membrane potential dye; ACh-evoked depolarization; hits give low values; B-score at 10 µM; 310,000 tested, 1.1% active; AID 2553, 2010;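 active means B-score under library mean minus 3 SD, initial fluorescence not abnormally high, positive integrated signal ratio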;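 further: B-score derived from integrated fluorescence ratio over the kinetic read; more negative B-score means stronger inhibition of depolarization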
TRPC4 PAM = positive allosteric modulators of TRPC4, primary screen, cell-based, mouse TRPC4beta, HEK293 mu-opioid, Fluo-4 calcium; Short transient receptor potential channel 4 (Mus musculus), Q9QUQ5; B-score at 10 µM; DAMGO EC20, Fluo-4 Ca2+ flux; hits give high values; 310,000 tested, 0.42% active;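 active means B-score of calcium response area above 5 SD of library B-scores, with initial fluorescence ratio within 5 SD of library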;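 further: B-score of integrated fluorescence ratio over time as area under calcium response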
TRPC4 spec 2 = mouse TRPC4 off-target activity of TRPC6 inhibitors, second screen | inhibition, % at 10 µM | AID 2776 | shares compounds with TRPC6 inh | 920 tested, 42% active | HEK293 TRPC4/MOR, membrane potential dye fluorescence; channel activated by saturating DAMGO dose;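 active means compounds whose fluorescence signal differed from control wells by over 3 SD, either direction, in both duplicate plates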
TRPC4 spec = mouse TRPC4 modulation by TRPC6 hits, confirmation, selectivity assay for TRPC6 inhibitor project, cell-based, HEK293 TRPC4/mu-opioid, membrane potential dye; shares compounds with TRPC6 inh; membrane potential fluorescence; activity change, negative = inhibition, % at 10 µM; 920 tested, 61% active; AID 2777, 2010;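 active means rise or fall in signal beyond 3 SD of buffer-only wells in both replicate plates, either sign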;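 further: integrated kinetic ratio of fluorescence range over baseline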
HEK293 MPD ctr 2-1 = nonspecific membrane potential effects, parental HEK293, confirmation, counter-screen for TRPC6 inhibitor project, cell-based, second counter screen; signal change vs control, % at 10 µM; parental HEK293 membrane potential dye fluorescence; maximal acetylcholine challenge after compound addition; shares compounds with TRPC6 inh; AID 2779, 2010; 920 tested, 31% active;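 active means membrane potential signal moving either way by over 3 SD of the maximum-effect control, in both duplicate plates, meaning non-specific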
HEK293 MPD ctr-1 = membrane potential modulation in parental HEK293, confirmation, counter-screen for TRPC6 inhibitor project, cell-based; 920 tested, 60% active; shares compounds with TRPC6 inh; parental HEK293 membrane potential dye fluorescence; membrane potential signal change, % at 10 µM;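 active means membrane potential signal shifting up or down by more than 3 SD of buffer-only wells, on both duplicate plates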
HEK293 MPD ctr-2 = parental HEK293 membrane potential modulation, confirmation, counter-screen for TRPC6 modulator project, cell-based; shares compounds with TRPC6 inh; membrane potential dye fluorescence; membrane potential signal change, % at 10 µM; 2,400 tested, 51% active; AID 488924, 2010;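 active means membrane potential signal moves up or down beyond 5 SD from buffer-only wells, on both duplicate plates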
HEK293 MPD ctr 2-2 = second check of TRPC6 modulator effects in parental HEK293 cells; shares compounds with TRPC6 inh; 2,400 tested, 14% active; inhibition, % at 10 µM; membrane potential dye fluorescence; after compound, maximal acetylcholine stimulation;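 active means membrane potential signal drops by more than 5 SD from the mean control signal, in both duplicate plates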;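 further: plate controls were acetylcholine ECmax control wells for no effect and buffer only wells for full effect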
TRPC4 ctr mod = TRPC4 modulation by TRPC6 hit compounds, confirmation, selectivity assay for TRPC6 modulator project, cell-based, HEK293 TRPC4/mu-opioid, membrane potential dye, mouse; percent change from control (negative = decrease, positive = increase), % at 10 µM; 2,400 tested, 69% active; AID 488927, 2010; shares compounds with TRPC6 inh; membrane potential fluorescence;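 active means membrane potential signal moved up or down beyond 5 SD of buffer control wells, in both duplicate plates, actives on both sides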;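 further: plate controls were assay buffer wells for no effect and DAMGO maximal-effect wells for full effect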
TRPC4/MOR inh 2 = second selectivity test of TRPC6 modulators against mouse TRPC4 | inhibition, % at 10 µM | HEK293 TRPC4/mu-opioid, membrane potential dye fluorescence; stimulated with maximal-effect DAMGO | 2,400 tested, 55% active | shares compounds with TRPC6 inh;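 active means drop in membrane potential signal beyond 5 SD of the control wells in both duplicate plates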;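 further: TRPC4 counter screen for TRPC6 hits run under conditions tuned for TRPC6 not TRPC4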
TRPC6 block conf = mouse TRPC6 channel inhibitors, confirmation, HEK293 cells, membrane potential dye, duplicate | shares compounds with TRPC6 inh | ACh-evoked depolarization | inhibition, % at 10 µM | 3,300 tested, 43% active;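 active means fluorescence ratio falls more than 5 SD below the full-stimulation control mean, in both duplicate runs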;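 further: integrated fluorescence ratio of peak minus minimum over baseline after agonist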
TRPC6 act confirm = mouse TRPC6 channel activators, confirmation, HEK293 cells, membrane potential dye, duplicate; AID 488961, 2010; HEK293-TRPC6 membrane potential dye fluorescence, FDSS; 2,800 tested, 11% active; activation, % at 10 µM; shares compounds with TRPC6 inh;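 active means ratio signal rise beyond 5 SD above unstimulated control wells' mean, seen in both duplicate runs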;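 further: plate controls were buffer EC0 wells for no effect and acetylcholine ECmax response for full effect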
Starred values were filed as active, the others as inactive; i = inactive; nt = no result given; ! = repeats disagree. Shown are actives, neighbours in structure and some others; about 2.3% of the full set was active somewhere.

SMILES | TRPC4 block | TRPC4 agonist | TRPC6 activator | TRPC6 inh | TRPC4 PAM | HEK293 MPD ctr-2 | HEK293 MPD ctr 2-2 | TRPC4 ctr mod | TRPC4/MOR inh 2 | TRPC6 block conf | TRPC6 act confirm | others
Cc1ccc(C[n+]2c(-c3ccc(C)cc3)cc(-c3ccc(C)cc3)cc2-c2ccc(C)cc2)cc1 | i | 160* | i | -7* | i | nt | nt | nt | nt | 81%* | i | TRPC4 spec 2=56%*;TRPC4 spec=-16%*;HEK293 MPD ctr 2-1=i;HEK293 MPD ctr-1=-196%*
CCCN1CCc2cccc3c2[C@H]1Cc1ccc(O)c(O)c1-3 | i | i | i | -5.6* | i | i | i | i | 37%* | i | i
CCCc1cc(=O)oc2cc(OCC(=O)N3CCC(C(=O)O)(c4ccccc4)CC3)ccc12 | i | i | i | i | i | nt | nt | nt | nt | nt | nt
CCCC(C)n1[nH]c(=O)c2c1NC(=O)CSC2c1ccccc1 (stereo unspecified) | i | i | i | i | i | nt | nt | nt | nt | nt | nt
Clc1ccc2[nH]c3c(c2c1)CCNC3 | i | i | i | -5.3* | i | i | i | i | 35%* | i | i
COc1ccc(CC2c3cc(OC)c(OC)cc3CCN2C)cc1OC (stereo unspecified) | i | i | i | i | i | nt | nt | nt | nt | nt | nt
Cc1ccc(-c2nc3ccccc3c(=O)n2-c2cccc(C)n2)cc1 | i | i | i | -6* | i | i | i | i | i | i | i
Cn1cc(C(=O)N2CCCCC2)c2ccccc21 | i | i | i | i | i | nt | nt | nt | nt | nt | nt
CCc1nc(N2CCNCC2)c(C#N)c2c1CSC(C)(C)C2 | i | i | i | i | i | nt | nt | nt | nt | nt | nt
OC(Cn1c2ccccc2c2ccccc21)C[n+]1cccc2ccccc21 (stereo unspecified) | i | i | i | -6.7* | i | nt | nt | nt | nt | 59%* | i | TRPC4 spec 2=i;TRPC4 spec=-28%*;HEK293 MPD ctr 2-1=i;HEK293 MPD ctr-1=-334%*
Cc1ccc(CN2CCCC(C(=O)c3cccc(C(F)(F)F)c3)C2)o1 (stereo unspecified) | i | i | i | i | i | nt | nt | nt | nt | nt | nt
CCC(C)/C=C(C)/C=C/C1=CC2=C(Cl)C(=O)C(C)(OC(C)=O)C(=O)C2=CO1 (stereo unspecified) | i | i | i | -6.5* | i | -84%* | 69%* | -22%* | 93%* | 88%* | i
O=C1OC(c2ccc([N+](=O)[O-])cc2)=N/C1=C/N1CC2CC(C1)c1cccc(=O)n1C2 (stereo unspecified) | i | 96* | 37* | i | i | 272%* | 102%* | 57%* | 31%* | nt | 124%*
Cc1ccc(OP(=O)(Nc2cccc(C)c2)Oc2ccc(C)cc2)cc1 | i | i | i | i | i | nt | nt | nt | nt | nt | nt
CCCNC(=O)c1c(N)n(CC2CCCO2)c2nc3ccccc3nc12 (stereo unspecified) | i | i | i | i | i | nt | nt | nt | nt | nt | nt
CCN1CCC(NCC2CCCCC2)CC1 | i | i | i | i | i | nt | nt | nt | nt | nt | nt
Cc1ccccc1-[n+]1c(-c2ccccc2)cc(-c2ccccc2)cc1-c1ccccc1 | i | i | i | -10* | i | nt | nt | nt | nt | 100%* | i | TRPC4 spec 2=60%*;TRPC4 spec=20%*;HEK293 MPD ctr 2-1=i;HEK293 MPD ctr-1=7.1%*
COc1ccc(-c2nn(CCC#N)cc2C(=O)Nc2ccccc2Br)cc1[N+](=O)[O-] | i | i | i | i | i | nt | nt | nt | nt | nt | nt
CCC(C)N1CCN(C(=O)Cc2ccccc2)CC1 (stereo unspecified) | i | i | i | -7.1* | i | nt | nt | nt | nt | i | i | TRPC4 spec 2=i;TRPC4 spec=i;HEK293 MPD ctr 2-1=i;HEK293 MPD ctr-1=i
CN1CCC(OC(=O)C2c3ccccc3Oc3ccccc32)CC1 | i | i | i | -6.8* | i | nt | nt | nt | nt | 67%* | nt | TRPC4 spec 2=i;TRPC4 spec=4.7%*;HEK293 MPD ctr 2-1=i;HEK293 MPD ctr-1=8.4%*
N=C1c2ccccc2CN1c1ncccn1 | i | i | i | -7.3* | i | i | i | -11%* | i | i | i
CC(=O)c1ccc(OC(C)C)c(Cc2c(O)[nH]c(=S)[nH]c2=O)c1 | i | i | i | i | i | nt | nt | nt | nt | nt | nt
CC[N+](C)(CC)CCCOC(=O)C(O)(c1ccccc1)C1CCCCC1 (stereo unspecified) | i | i | i | -8.1* | i | nt | nt | nt | nt | i | i | TRPC4 spec 2=i;TRPC4 spec=i;HEK293 MPD ctr 2-1=i;HEK293 MPD ctr-1=i

Screening data from PubChem.
